# Values joined by “and” are separate entries in the source; they are usually repeats but may differ in a detail not shown here. Identical values can stand only once.
# Tests used:
# Format in all cases: toxicity, cell-based
# HEK-293T [1] = assay: Multiplex assay against HEK293T; details: human, 24 h, 10 µM, compound concentration 10 uM;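 as to Population Tubulin-Different-Phenotype (%): share of the cells with healthy nuclei that show this phenotype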
# Method in brief: (§1)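 Tubulin, mitochondrial-mass and membrane-permeability phenotypes are per cents of healthy-nucleus cells. Cells were gated by CellPathfinder machine learning into Hoechst high-intensity objects or normal cells, normal cells into healthy, pyknosed or fragmented nuclei, and pyknosed cells into mitotic or apoptotic. Before that, live cells stained at seeding with Hoechst33342, BioTracker Green Microtubule Cytoskeleton Dye, MitoTracker Red and Annexin V Alexa Fluor 680 were imaged on a CQ1 microscope at 37°C and 5% CO2 after compound addition.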
# HEK-293T [2] = assay: Incucyte cell viability with HEK293T; details: human, 10 µM, compound concentration 10 uM; also: filed as whole numbers so only -1 and 0 and 1 occur
# Fibroblast = assay: Incucyte cell viability with human fibroblast; details: 10 µM, compound concentration 10 uM; also: filed as whole numbers so only -1 and 0 and 1 occur
# U2OS = assay: Multiplex assay against U2OS; details: human, 10 µM, compound concentration 10 uM; method in brief: as §1
# [3] = 0 h, replicate number 1, timepoint 0 hours
# [4] = 12 h, replicate number 1, timepoint 12 hours
# [5] = 18 h, replicate number 1, timepoint 18 hours
# [6] = 24 h, replicate number 1, timepoint 24 hours
structure (smiles),measurement,setting,value
O=C(O)c1ccc2c(c1)nc(Nc1cccc(Cl)c1)c1ccncc12 [SILMITASERTIB],Population Healthy Nuclei (%),HEK-293T [1]; replicate 1,77% and 74%
same,Population Hoechst High Intensity Objects (%),HEK-293T [1]; replicate 1,6% and 14%
same,Population Membrane Permeable-Phenotype (%),HEK-293T [1]; replicate 1,10%
same,Population Mitochondria Different-Phenotype (%),HEK-293T [1]; replicate 1,5% and 3%
same,Population Mitotic Cells (%),HEK-293T [1]; replicate 1,71% and 84%
same,Population Normal (%),HEK-293T [1]; replicate 1,93% and 85%
same,Population Pyknosed Nuclei (%),HEK-293T [1]; replicate 1,8% and 9%
same,Population Tubulin-Different-Phenotype (%),HEK-293T [1]; replicate 1,5% and 15%
same,Total Cell Count,HEK-293T [1]; replicate 1,718 and 592
same,Population Apoptotic (%),HEK-293T [1]; replicate 2,9% and 4%
same,Population Fragmented Nuclei (%),HEK-293T [1]; replicate 2,15% and 30%
same,Population Healthy Nuclei (%),HEK-293T [1]; replicate 2,79% and 67%
same,Population Hoechst High Intensity Objects (%),HEK-293T [1]; replicate 2,7% and 4%
same,Population Membrane Permeable-Phenotype (%),HEK-293T [1]; replicate 2,9% and 4%
same,Population Mitochondria Different-Phenotype (%),HEK-293T [1]; replicate 2,6% and 0%
same,Population Mitotic Cells (%),HEK-293T [1]; replicate 2,90% and 95%
same,Population Normal (%),HEK-293T [1]; replicate 2,92% and 95%
same,Population Pyknosed Nuclei (%),HEK-293T [1]; replicate 2,4% and 1%
same,Total Cell Count,HEK-293T [1]; replicate 2,1562 and 3163
same,Growth Rate,HEK-293T [2]; [3],0
same,Growth Rate,"HEK-293T [2]; 6 h, replicate number 1, timepoint 6 hours",0
same,Growth Rate,HEK-293T [2]; [4],0
same,Growth Rate,HEK-293T [2]; [5],0
same,Growth Rate,HEK-293T [2]; [6],0
same,Growth Rate,Fibroblast; [3],0
same,Growth Rate,Fibroblast; [4],1
same,Growth Rate,Fibroblast; [5],0
same,Growth Rate,"Fibroblast; 18 h, replicate number 2, timepoint 18 hours",1
same,Growth Rate,Fibroblast; [6],0
same,Growth Rate,"Fibroblast; 24 h, replicate number 2, timepoint 24 hours",1
same,Population Apoptotic (%),"U2OS; 12 h, replicate 1",50% and 36%
same,Population Fragmented Nuclei (%),"U2OS; 12 h, replicate 1",5%
same,Population Healthy Nuclei (%),"U2OS; 12 h, replicate 1",87% and 85%
same,Population Hoechst High Intensity Objects (%),"U2OS; 12 h, replicate 1",4%
same,Population Membrane Permeable-Phenotype (%),"U2OS; 12 h, replicate 1",11% and 8%
same,Population Mitotic Cells (%),"U2OS; 12 h, replicate 1",50% and 63%
same,Population Normal (%),"U2OS; 12 h, replicate 1",95%
same,Population Pyknosed Nuclei (%),"U2OS; 12 h, replicate 1",7%
same,Population Tubulin-Different-Phenotype (%),"U2OS; 12 h, replicate 1",19% and 32%
same,Total Cell Count,"U2OS; 12 h, replicate 1",163 and 151
same,Population Apoptotic (%),"U2OS; 12 h, replicate 2",33%
same,Population Fragmented Nuclei (%),"U2OS; 12 h, replicate 2",6% and 8%
same,Population Healthy Nuclei (%),"U2OS; 12 h, replicate 2",90%
same,Population Hoechst High Intensity Objects (%),"U2OS; 12 h, replicate 2",6% and 13%
same,Population Membrane Permeable-Phenotype (%),"U2OS; 12 h, replicate 2",10% and 4%
same,Population Mitochondria Different-Phenotype (%),"U2OS; 12 h, replicate 2",27% and 26%
same,Population Mitotic Cells (%),"U2OS; 12 h, replicate 2",66%
same,Population Normal (%),"U2OS; 12 h, replicate 2",93% and 86%
same,Population Pyknosed Nuclei (%),"U2OS; 12 h, replicate 2",2% and 4%
same,Population Tubulin-Different-Phenotype (%),"U2OS; 12 h, replicate 2",31% and 18%
same,Total Cell Count,"U2OS; 12 h, replicate 2",140 and 110
same,Population Apoptotic (%),"U2OS; 24 h, replicate 1",23% and 50%
same,Population Fragmented Nuclei (%),"U2OS; 24 h, replicate 1",9% and 4%
same,Population Healthy Nuclei (%),"U2OS; 24 h, replicate 1",82% and 91%
same,Population Hoechst High Intensity Objects (%),"U2OS; 24 h, replicate 1",1% and 3%
same,Population Membrane Permeable-Phenotype (%),"U2OS; 24 h, replicate 1",14% and 6%
same,Population Mitochondria Different-Phenotype (%),"U2OS; 24 h, replicate 1",20% and 35%
same,Population Mitotic Cells (%),"U2OS; 24 h, replicate 1",76% and 50%
same,Population Normal (%),"U2OS; 24 h, replicate 1",98% and 96%
same,Population Pyknosed Nuclei (%),"U2OS; 24 h, replicate 1",8% and 4%
same,Population Tubulin-Different-Phenotype (%),"U2OS; 24 h, replicate 1",33% and 35%
same,Total Cell Count,"U2OS; 24 h, replicate 1",208 and 206
same,Population Apoptotic (%),"U2OS; 24 h, replicate 2",25% and 11%
same,Population Fragmented Nuclei (%),"U2OS; 24 h, replicate 2",8%
same,Population Healthy Nuclei (%),"U2OS; 24 h, replicate 2",83% and 76%
same,Population Hoechst High Intensity Objects (%),"U2OS; 24 h, replicate 2",4%
same,Population Membrane Permeable-Phenotype (%),"U2OS; 24 h, replicate 2",10% and 5%
same,Population Mitochondria Different-Phenotype (%),"U2OS; 24 h, replicate 2",41%
same,Population Mitotic Cells (%),"U2OS; 24 h, replicate 2",75% and 88%
same,Population Normal (%),"U2OS; 24 h, replicate 2",95%
same,Population Pyknosed Nuclei (%),"U2OS; 24 h, replicate 2",7% and 14%
same,Population Tubulin-Different-Phenotype (%),"U2OS; 24 h, replicate 2",31% and 30%
same,Total Cell Count,"U2OS; 24 h, replicate 2",168 and 127

# — ChEMBL document CHEMBL4689842, “EUbOPEN Chemogenomics Library wave 1” (2021)
